This is one part of a sample in which hits are shown more often than they occur.
VLA-4 inh: inhibition in a human VLA-4 binding assay | P13612 | VLA-4 expressing cells, ligand binding flow cytometry | inhibition, % (about 7 µM as worked out from the volumes in the protocol) | actives 0.2% (n = 330,000); in the data active = inhibition above about 50%
B2AR ag: agonists of human beta-2 adrenergic receptor inducing internalization | P07550 | Am2.2-beta2AR cells, FAP receptor internalization, flow cytometry | response, % (concentration not given with the values) | actives 0.43% (n = 340,000) | AID 504454;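 active = response above a set limit, near 3 SD of response in nonfluorescent compounds, cut at about 42% in these data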
Target sequence (P07550 whole entry, looked up): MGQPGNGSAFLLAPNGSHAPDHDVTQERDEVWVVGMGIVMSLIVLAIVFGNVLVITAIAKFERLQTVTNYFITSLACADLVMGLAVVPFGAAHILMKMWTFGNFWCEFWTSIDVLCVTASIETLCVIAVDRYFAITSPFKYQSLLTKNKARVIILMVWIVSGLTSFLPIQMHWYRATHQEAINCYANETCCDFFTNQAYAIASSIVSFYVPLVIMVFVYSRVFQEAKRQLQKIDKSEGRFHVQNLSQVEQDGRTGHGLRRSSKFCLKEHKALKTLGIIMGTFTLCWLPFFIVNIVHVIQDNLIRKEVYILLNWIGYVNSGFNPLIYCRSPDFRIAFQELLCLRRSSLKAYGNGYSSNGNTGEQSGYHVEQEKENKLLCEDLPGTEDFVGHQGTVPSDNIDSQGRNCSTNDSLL
UPR CHOP act: apoptotic UPR (CHOP) activation; CHO-CHOP luciferase reporter, luminescence; percent of tunicamycin response over DMSO baseline; activation, % at 10 µM; actives 0.34% (n = 330,000); AID 449763;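 active = at 10 µM dose, activation of 40% or more, normalized to positive control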;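 also: 100% = tunicamycin at 10 µg/mL and 0% = DMSO alone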
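Assay system: CHO-CHOP cells, stable luciferase reporter of PERK-eIF2a-CHOP signalling / Buffer or medium: F12 plus 10% serum / Compound dosing: one dose, 10 µM in 0.5% DMSO / Times: 6 h compound treatment, 37 °C / Technique: luciferase luminescence / Read-out: % reporter activation, DMSO baseline versus tunicamycin full activation / Benchmarks: tunicamycin and DMSO controls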
CHOP inhibitor: CHOP inhibition in unfolded protein response | CHO-K1 CHOP-promoter luciferase, tunicamycin-induced, 15-18 h | inhibition, % at 10 µM | actives 3.8% (n = 220,000);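 active = compounds that reduced the stress-induced luciferase reporter signal by more than about 70% of percent inhibition, limit read from the data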;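 also: 0% = tunicamycin plus vehicle and 100% = wells without tunicamycin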
UPR XBP1 act: activators of adaptive arm of unfolded protein response (XBP1) | CHO-XBP1 luciferase reporter, IRE1-XBP1 UPR activation, luminescence; percent of tunicamycin response, DMSO as zero | activation, % at 20 µM | actives 0.33% (n = 330,000) | AID 463104;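 active = versus positive control, 20 µM dose yields 30% or more activation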;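 also: 100% = tunicamycin at 10 µg/mL and 0% = DMSO only wells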
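Material: CHO-XBP1 cells stably carrying IRE1-XBP1-driven luciferase reporter / Amount: 1000 cells per well / Compound: 20 µM, 1% DMSO / Times: 6 h treatment, 37 °C / Detection: luciferase luminescence / Measure: % activation of reporter signal versus tunicamycin and DMSO controls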
VLA-4 mod pick: human VLA-4 allosteric modulation in cherry picked compounds | U937 cells, HUTS-21 LIBS mAb binding, flow cytometry; LDV ligand present at threefold Kd | actives 2% (n = 1,300) | inhibition, % at 6.7 µM | shares compounds with VLA-4 inh; in the data active = inhibition above about 40%;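 also: 0% = ligand without compound and 100% = no ligand background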
The depositor's hits bear a star; / = no result given.

SMILES | VLA-4 inh | B2AR ag | UPR CHOP act | CHOP inhibitor | UPR XBP1 act | VLA-4 mod pick
Cc1ccccc1C(=O)NCC(=O)OC(C)C(=O)Nc1cccc(S(=O)(=O)N2CCOCC2)c1 (stereo unspecified) | -17.6 | 4.2 | -1.1 | / | -4.1 | /
O=C(O)COc1cccc(NC(=O)c2ccccc2)c1 | 0.0 | 10.7 | 0.6 | -8.8 | -0.2 | /
COc1cc(-c2noc(C)c2C(=O)NCCc2cccs2)cc(OC)c1OC | 11.5 | 4.7 | 0.6 | / | 0.2 | /
CC(C)(C)CC(=O)N1CCN(Cc2ccc3c(c2)OCO3)CC1 | 22.9 | -6.9 | -0.8 | / | -1.6 | /
CC(C)CCn1c(N2CCCC2)nc2c1c(=O)n(C)c(=O)n2C | 6.5 | 1.3 | 2.3 | / | 0.3 | /
COc1ccccc1Nc1nc2ccc(C)cc2cc1C#N | 107.8* | 4.0 | 6.3 | 25.0 | 8.3 | -0.2
Cc1cn(CC(=O)NCc2ccc(N(C)C)cc2)c(=O)[nH]c1=O | / | -8.1 | / | / | / | /
O=C(/C=C/c1ccccc1)NNc1ccc(Cl)cc1 | 55.1* | 8.2 | -0.9 | 5.1 | -1.9 | 2.7
O=C(Nc1ccnn1C1CCN(Cc2ccc(O)c(Cl)c2)CC1)C1CCCC1 | 19.5 | 5.4 | -1.0 | / | -3.3 | /
COc1ccc(-n2c(Cc3cc(=O)[nH]c(=O)[nH]3)nnc2SCC(=O)N2CCC(C)CC2)cc1 | 10.4 | 0.1 | -0.1 | 43.5 | -0.1 | 0.3
CN(CC(=O)Nc1ccc(Cl)c(C(F)(F)F)c1)C(=O)/C=C/c1cccs1 | 2.4 | 2.0 | 0.2 | / | -0.1 | /
COc1ccccc1/C=N/NC(=O)CCn1cnc2ccccc21 | 57.7* | 2.6 | -2.6 | 0.1 | -1.7 | -1.4
Cn1c(N)c(C(=O)CSc2n[nH]c(-c3ccccc3)n2)c(=O)n(C)c1=O | -4.3 | -5.8 | 1.3 | / | 5.6 | /
CCCN(CC(=O)Nc1ccccc1C)C(=O)C1CCN(C(=O)Nc2ccccc2)CC1 | 46.2 | 2.8 | 0.9 | / | -4.2 | /
COc1ccc(CNC(=O)Cn2c(=O)oc3ccccc32)cc1OC | 97.0* | 4.3 | -4.0 | 2.4 | -3.8 | -11.1
COc1cccc2cc(C(=O)NCCN3CCOCC3)c(=O)oc12 | 40.6 | -8.5 | 0.5 | / | 5.4 | -18.3
C/C(CC(=O)Nc1cccc2c1CCCC2)=N\NC(=O)c1cccc2ccccc12 | 42.7 | -0.7 | -2.5 | 12.7 | -1.8 | 2.1
CC(=O)NS(=O)(=O)c1ccc(NC(=S)NC(=O)COc2ccccc2C)cc1 | -7.6 | 5.7 | -0.9 | 26.6 | -5.3 | /
CCn1c(/C=N/Nc2ccc(C(=O)O)cc2)nc2ccccc21 | 47.1 | 2.7 | 0.1 | 14.5 | 1.0 | 11.9
COC(=O)c1ccc2c(c1C(=O)OC)CN(S(=O)(=O)C(C)(C)C)[C@H]2CCO | / | -3.0 | / | / | / | /
Cc1ccc(NC(=O)C(C)c2ccc(-c3ccccc3)c(F)c2)cc1 (stereo unspecified) | 88.3* | -0.4 | -1.1 | 73.3* | -1.8 | -1.4
CCN(CC)S(=O)(=O)c1ccc2[nH]c(=O)cc(C(=O)NCc3ccccc3)c2c1 | 8.7 | 0.3 | 1.4 | / | -6.0 | /
COc1cccc(NC(=O)NCc2ccccc2Cl)c1 | 14.7 | -0.4 | 4.5 | / | 0.6 | /
CCOC(=O)CSc1nnnn1-c1cc(OC)c(Cl)cc1OC | 10.3 | 6.8 | -1.6 | 31.8 | -1.4 | /
CSc1ccc(C(=O)c2[nH]c(=O)[nH]c2C)cc1 | 54.9* | 5.3 | -2.1 | -20.6 | -8.1 | 0.0
Cc1cc(C)c(O)c(-c2n[nH]c3c2C(c2cccc(O)c2)N(Cc2ccco2)C3=O)c1 (stereo unspecified) | -2.4 | 6.1 | 1.8 | 13.6 | -1.2 | /
O=C(O)CCSc1nnc(SCC(=O)NC2CCS(=O)(=O)C2)s1 (stereo unspecified) | -5.9 | -3.3 | 0.2 | / | 0.8 | /
O=C(Nc1ccc(F)cc1F)c1ccc2nc(N3CCOCC3)sc2c1 | 32.5 | 3.6 | 3.2 | / | -1.1 | 14.3

Bioassay records deposited in PubChem BioAssay by several laboratories.
